In ChEMBL document CHEMBL3286243, “Polyhydroxyanthraquinones as quorum sensing inhibitors from the guttates of Penicillium restrictum and their analysis by desorption electrospray ionization mass spectrometry” (J Nat Prod, 2014):
Positions of bridges follow the written chain, without caps; N, C: chain ends. Residues, ends and D or L forms follow the SMILES beside them.

Biological target: T1, Accessory gene regulator protein A (Staphylococcus aureus) (UniProt P0A0I7)
T1 sequence (whole entry): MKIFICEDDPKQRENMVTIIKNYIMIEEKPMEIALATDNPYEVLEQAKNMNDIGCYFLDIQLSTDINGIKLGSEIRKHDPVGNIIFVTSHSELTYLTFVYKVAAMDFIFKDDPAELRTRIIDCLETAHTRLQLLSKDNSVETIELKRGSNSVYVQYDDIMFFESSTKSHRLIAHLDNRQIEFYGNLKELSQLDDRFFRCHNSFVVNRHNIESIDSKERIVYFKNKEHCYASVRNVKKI
Experiment: Inhibition of AGR quorum sensing system-mediated delta toxin production in methicillin-resistant Staphylococcus aureus AH2759 incubated for 15 hrs by Western blotting analysis
In short: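 Cultures from the agr P3-lux plate were pooled and filtered (0.22 μm). Medium (2.5 μL) was run on 15% SDS-PAGE and transferred to PVDF. Blots were blocked overnight at 4 °C in milk/BSA in TBST, then probed 1 h at rt with rabbit anti-delta toxin (1:2000) and HRP anti-rabbit (1:10 000). Detection was chemiluminescence on X-ray film. AIP-2-treated cultures were included.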

Row | Compound | inhibition
1 | CC(=O)C(O)c1cc(O)c2c(c1)C(=O)c1cc(O)cc(O)c1C2=O (centres undefined) | Dose-dependent effect
2 | O=C(O)c1cc(O)c2c(c1)C(=O)c1cc(O)c(O)c(O)c1C2=O | Dose-dependent effect
3 | CC(C)C[C@@H]1NC(=O)[C@H](CO)NC(=O)[C@H](CO)NC(=O)[C@@H](NC(=O)[C@H](C)NC(=O)[C@H](CC(N)=O)NC(=O)[C@@H](NC(=O)CN)C(C)C)CSC(=O)[C@H](Cc2ccccc2)NC1=O (H-GVNACSSLF; thioester 5-C) | Dose-dependent effect
4 | O=C1c2cc(O)cc(O)c2C(=O)c2c(O)cc(CO)cc21 | Dose-dependent effect
